Measurements: PubChem BioAssay
Activity calls are given as the source filed them.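 Rule for the calls, unless noted: active = viability at or below 30% in both replicate assays; inconclusive = viability at or below 30% in just one of the two assays; inactive = the rest.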

Tests used:
[1] = HUVEC growth inhibition – cell-based, human, primary screen (AID 575); settings: HUVEC proliferation, CellTiter-Glo luminescence, 72 h; at 10 µM; stronger effect = lower value;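 note: 100% = median of untreated cell wells with 0.1% DMSO on each plate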
Procedure, shortened: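 Material: primary human umbilical vein endothelial cells / Schedule: 72 h exposure, 37 °C, 5% CO2, 30 min RT equilibration / Signal: ATP-based CellTiter-Glo luminescent read / Read-out basis: percent of median DMSO-control luminescence / Control set: 32 DMSO-only cell-control wells (high), 32 MePR drug-control wells (low) per plate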

[2] = growth inhibitors of H69AR lung tumor, primary screen, human, duplicate replicates (AID 580;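 active = viability at or under a set limit in both replicates, limit being median viability minus 3 SD, cut at about 48% in these data, passing the limit was not always enough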;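 note: 100% = mean luminescence of untreated wells and 0% = no signal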); settings: H69AR lung tumor cells viability, ATP luminescence, 72 h; at 10 µM; stronger effect = lower value
[3] = reversal of MRP1-mediated doxorubicin resistance, pilot screen, H69AR cells, doxorubicin co-treatment (AID 601;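 active = viability loss from added drug above about 55%, and viability with drug at most 40%, in both replicates, limit read from the data, passing the limit was not always enough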); settings: CellTiter-Glo, 72 h, at 10 µM; for differential viability (reversal): stronger effect = higher value
[4] = 384-well plate pilot, post-Golgi transport modulator project, inhibition of yeast transport mutant growth (AID 636; in the data active = inhibition above about 31%); settings: absorbance 615 nm, about 18 h, stronger effect = higher value
[5] = growth suppression of yeast trafficking mutant, preliminary HTS, modulators of trafficking downstream of Golgi apparatus project, 1536-format plate, OD 615 nm (AID 637; in the data active = inhibition above about 30%); settings: yeast transport mutant growth, absorbance 615 nm, 18 h; stronger effect = higher value
[6] = H69AR cells + 2 uM doxorubicin, measured here: viability with 2 uM doxorubicin, stronger effect = lower value
[7] = H69AR cells, compound alone cytotoxicity

Compound | viability [1] | viability [2] | differential viability (reversal) ([3]; H69AR cells + 2 uM doxorubicin) | viability [3, 6] [%] | viability [3, 7] [%] | inhibition [4] | inhibition [5]
COc1cccc(C(=O)Nc2cc(NC(=O)c3ccco3)ccc2OC)c1 | 69.1% (inactive) | 80.6% (inactive) | 2.75% (inactive) | 77.8 | 80.6 | -3.64% (inactive) | -2.22% (inactive)
O=C(Nc1ccc2c(c1)OCO2)OCc1ccccc1 | 78.9% (inactive) | 106% (inactive) | 11.4% (inactive) | 94.5 | 106 | -4.4% (inactive) | 2.22% (inactive)
CCCCn1c(SCc2cccnc2)nc2c1c(=O)n(C)c(=O)n2C | 121% (inactive) | 92.8% (inactive) | 13.7% (inactive) | 79.2 | 92.8 | -7.76% (inactive) | -2.86% (inactive)
CCOC(=O)C1CCCn2c1nc1sc3c(c1c2=O)CCCC3 (stereo not given) | 86.1% (inactive) | 89.1% (inactive) | -9.13% (inactive) | 98.3 | 89.1 | 0.27% (inactive) | -4.6% (inactive)
CCCCOc1ccc(C(=O)Nc2ccc(N3CCN(C(=O)C(C)C)CC3)cc2)cc1 | 79.3% (inactive) | 75% (inactive) | -6.69% (inactive) | 81.7 | 75 | -3.55% (inactive) | 2.22% (inactive)
CCc1nc(C)ccc1OCC(=O)O | 102% (inactive) | 93% (inactive) | -12.6% (inactive) | 106 | 93 | 4.8% (inactive) | 2.7% (inactive)
CCOC(=O)c1nn(-c2sc(C(=O)OC)c(C)c2C(=O)OC)cc1O | 105% (inactive) | 85.1% (inactive) | 3.34% (inactive) | 81.7 | 85.1 | -1.82% (inactive) | 3.33% (inactive)
CCN(CC)C(=O)CSc1nnc(-c2cc(OC)cc(OC)c2)o1 | 84.1% (inactive) | 93.9% (inactive) | 2.03% (inactive) | 91.9 | 93.9 | -5.87% (inactive) | 2.7% (inactive)
O=C(NC12CC3CC(CC(C3)C1)C2)N1CCN(C(=O)C2CCCO2)CC1 (stereo not given) | 111% (inactive) | 95.6% (inactive) | 11.2% (inactive) | 84.4 | 95.6 | -7.07% (inactive) | 5.24% (inactive)
CCOc1ccc(NC(=O)c2ccncc2)cc1 | 112% (inactive) | 99.9% (inactive) | 11.4% (inactive) | 88.5 | 99.9 | -2.89% (inactive) | -0.63% (inactive)
